Results as given in ChEMBL document CHEMBL4382192, “Discovery of a potent dual ALK and EGFR T790M inhibitor” (Eur J Med Chem, 2017).

Experiments:
[1] = Half life in mouse at 2 mg/kg, iv; format: ADME, organism-based; conditions: in vivo
[2] = Volume of distribution at steady state in mouse at 2 mg/kg, iv; format: ADME, organism-based; conditions: in vivo, read-out: Vdss
[3] = Drug uptake in mouse lung at 2 mg/kg, iv after 2 hrs; format: ADME, organism-based; conditions: read-out: Drug uptake
[4] = system: Tyrosine-protein kinase ABL1 (Homo sapiens), P00519 [Y253F]; assay: Binding affinity to human phosphorylated ABL1 Y253F mutant (S229 to K512 residues) expressed in mammalian expression system assessed as residual binding level at 1 uM by Kinomescan method relative to control
Method in brief: (§1)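 Kinome-wide selectivity panel run by the KINOMEscan method, with the test compound at a single concentration of 1 μM. Wild-type and mutant kinases were profiled in the same screen.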

[5] = molecular target: Atypical kinase COQ8A, mitochondrial (Homo sapiens) (UniProt Q8NI60); assay: Binding affinity to wild-type human full length ADCK3 (M280 to Q647 residues) expressed in bacterial expression system assessed as residual binding level at 1 uM by Kinomescan method relative to control
[6] = molecular target: 5'-AMP-activated protein kinase catalytic subunit alpha-2 (Homo sapiens) (UniProt P54646); assay: Binding affinity to wild-type human partial length AMPK alpha2 (M1 to E306 residues) expressed in bacterial expression system assessed as residual binding level at 1 uM by Kinomescan method relative to control
[7] = molecular target: Cyclin-dependent kinase 19 (Homo sapiens) (UniProt Q9BWU1); assay: Binding affinity to wild-type human partial length CDK11 (M1 to N360 residues) expressed in bacterial expression system assessed as residual binding level at 1 uM by Kinomescan method relative to control
[8] = molecular target: CDK4/Cyclin D3 (Homo sapiens) (UniProt P11802+P30281); assay: Binding affinity to wild-type human full length CDK4/cyclinD3 (M1 to E303 residues) expressed in mammalian expression system assessed as residual binding level at 1 uM by Kinomescan method relative to control
[9] = molecular target: Dual specificity tyrosine-phosphorylation-regulated kinase 1A (Homo sapiens) (UniProt Q13627); assay: Binding affinity to wild-type human partial length DYRK1A (H129 to S509 residues) expressed in mammalian expression system assessed as residual binding level at 1 uM by Kinomescan method relative to control
[10] = molecular target: Ephrin type-B receptor 2 (Homo sapiens) (UniProt P29323); assay: Binding affinity to wild-type human partial length EPHB2 (I597 to L902 residues) expressed in bacterial expression system assessed as residual binding level at 1 uM by Kinomescan method relative to control
[11] = molecular target: Serine/threonine-protein kinase/endoribonuclease IRE1 (Homo sapiens) (UniProt O75460); assay: Binding affinity to wild-type human partial length ERN1 (S551 to E852 residues) expressed in mammalian expression system assessed as residual binding level at 1 uM by Kinomescan method relative to control
[12] = molecular target: Focal adhesion kinase 1 (Homo sapiens) (UniProt Q05397); assay: Binding affinity to wild-type human partial length FAK (D402 to R696 residues) expressed in bacterial expression system assessed as residual binding level at 1 uM by Kinomescan method relative to control
[13] = molecular target: Vascular endothelial growth factor receptor 3 (Homo sapiens) (UniProt P35916); assay: Binding affinity to wild-type human partial length FLT4 (E821 to E1196 residues) expressed in bacterial expression system assessed as residual binding level at 1 uM by Kinomescan method relative to control
[14] = molecular target: Beta-adrenergic receptor kinase 1 (Homo sapiens) (UniProt P25098); assay: Binding affinity to wild-type human full length GRK2 (M1 to L689 residues) expressed in mammalian expression system assessed as residual binding level at 1 uM by Kinomescan method relative to control
Method in brief: (§2)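 Single-point kinome-wide KINOMEscan binding panel, test compound at 1 μM, run by the provider's standard protocol.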

[15] = molecular target: G protein-coupled receptor kinase 3 (Homo sapiens) (UniProt P35626); assay: Binding affinity to wild-type human full length GRK3 (M1 to L688 residues) expressed in mammalian expression system assessed as residual binding level at 1 uM by Kinomescan method relative to control; method in brief: as §2
[16] = molecular target: Insulin-like growth factor 1 receptor (Homo sapiens) (UniProt P08069); assay: Binding affinity to wild-type human partial length IGF1R (L972 to D1294 residues) expressed in bacterial expression system assessed as residual binding level at 1 uM by Kinomescan method relative to control
[17] = system: Leucine-rich repeat serine/threonine-protein kinase 2 (Homo sapiens), Q5S007 [G2019S]; assay: Binding affinity to human partial length LRRK2 G2019S mutant (H970 to E2527 residues) expressed in mammalian expression system assessed as residual binding level at 1 uM by Kinomescan method relative to control; method in brief: as §1
[18] = molecular target: Mitogen-activated protein kinase kinase kinase 4 (Homo sapiens) (UniProt Q9Y6R4); assay: Binding affinity to wild-type human partial length MAP3K4 (G1319 to E1608 residues) expressed in bacterial expression system assessed as residual binding level at 1 uM by Kinomescan method relative to control
[19] = molecular target: Serine/threonine-protein kinase Nek9 (Homo sapiens) (UniProt Q8TD19); assay: Binding affinity to wild-type human partial length NEK9 (P32 to R328 residues) expressed in bacterial expression system assessed as residual binding level at 1 uM by Kinomescan method relative to control
[20] = molecular target: Serine/threonine-protein kinase PAK 3 (Homo sapiens) (UniProt O75914); assay: Binding affinity to wild-type human full length PAK3 (M1 to R544 residues) expressed in bacterial expression system assessed as residual binding level at 1 uM by Kinomescan method relative to control; method in brief: as §2
[21] = molecular target: Platelet-derived growth factor receptor alpha (Homo sapiens) (UniProt P16234); assay: Binding affinity to wild-type human partial length PDGFRA (V575 to D1002 residues) expressed in mammalian expression system assessed as residual binding level at 1 uM by Kinomescan method relative to control
[22] = molecular target: Phosphatidylinositol 4,5-bisphosphate 3-kinase catalytic subunit delta isoform (Homo sapiens) (UniProt O00329); assay: Binding affinity to wild-type human partial length PIK3CD (R108 to Q1044 residues) expressed in mammalian expression system assessed as residual binding level at 1 uM by Kinomescan method relative to control
[23] = molecular target: Serine/threonine-protein kinase 16 (Homo sapiens) (UniProt O75716); assay: Binding affinity to wild-type human partial length STK16 (G11 to I305 residues) expressed in bacterial expression system assessed as residual binding level at 1 uM by Kinomescan method relative to control
[24] = molecular target: Tyrosine-protein kinase TXK (Homo sapiens) (UniProt P42681); assay: Binding affinity to wild-type human partial length TXK (L238 to W527 residues) expressed in bacterial expression system assessed as residual binding level at 1 uM by Kinomescan method relative to control
[25] = molecular target: Non-receptor tyrosine-protein kinase TYK2 (Homo sapiens) (UniProt P29597); assay: Binding affinity to wild-type human partial length TYK2 JH1 catalytic domain (V877 to C1187 residues) expressed in mammalian expression system assessed as residual binding level at 1 uM by Kinomescan method relative to control

Sequence of Tyrosine-protein kinase TXK (Homo sapiens) (P42681 whole entry, the tested form may be a part): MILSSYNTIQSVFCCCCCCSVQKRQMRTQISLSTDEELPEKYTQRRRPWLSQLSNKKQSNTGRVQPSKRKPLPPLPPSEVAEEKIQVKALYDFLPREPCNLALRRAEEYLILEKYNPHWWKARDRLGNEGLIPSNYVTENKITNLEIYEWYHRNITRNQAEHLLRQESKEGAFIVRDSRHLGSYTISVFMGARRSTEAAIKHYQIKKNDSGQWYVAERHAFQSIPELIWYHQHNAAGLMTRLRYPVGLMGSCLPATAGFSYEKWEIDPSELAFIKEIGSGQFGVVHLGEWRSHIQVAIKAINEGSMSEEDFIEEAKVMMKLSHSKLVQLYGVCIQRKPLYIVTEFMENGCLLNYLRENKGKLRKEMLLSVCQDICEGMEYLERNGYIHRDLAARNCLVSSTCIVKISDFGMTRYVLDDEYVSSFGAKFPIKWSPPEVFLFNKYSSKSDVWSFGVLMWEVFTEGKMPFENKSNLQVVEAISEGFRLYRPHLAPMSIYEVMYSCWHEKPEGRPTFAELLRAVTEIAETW
Sequence of Serine/threonine-protein kinase/endoribonuclease IRE1 (Homo sapiens) (O75460 19-977 limits assumed): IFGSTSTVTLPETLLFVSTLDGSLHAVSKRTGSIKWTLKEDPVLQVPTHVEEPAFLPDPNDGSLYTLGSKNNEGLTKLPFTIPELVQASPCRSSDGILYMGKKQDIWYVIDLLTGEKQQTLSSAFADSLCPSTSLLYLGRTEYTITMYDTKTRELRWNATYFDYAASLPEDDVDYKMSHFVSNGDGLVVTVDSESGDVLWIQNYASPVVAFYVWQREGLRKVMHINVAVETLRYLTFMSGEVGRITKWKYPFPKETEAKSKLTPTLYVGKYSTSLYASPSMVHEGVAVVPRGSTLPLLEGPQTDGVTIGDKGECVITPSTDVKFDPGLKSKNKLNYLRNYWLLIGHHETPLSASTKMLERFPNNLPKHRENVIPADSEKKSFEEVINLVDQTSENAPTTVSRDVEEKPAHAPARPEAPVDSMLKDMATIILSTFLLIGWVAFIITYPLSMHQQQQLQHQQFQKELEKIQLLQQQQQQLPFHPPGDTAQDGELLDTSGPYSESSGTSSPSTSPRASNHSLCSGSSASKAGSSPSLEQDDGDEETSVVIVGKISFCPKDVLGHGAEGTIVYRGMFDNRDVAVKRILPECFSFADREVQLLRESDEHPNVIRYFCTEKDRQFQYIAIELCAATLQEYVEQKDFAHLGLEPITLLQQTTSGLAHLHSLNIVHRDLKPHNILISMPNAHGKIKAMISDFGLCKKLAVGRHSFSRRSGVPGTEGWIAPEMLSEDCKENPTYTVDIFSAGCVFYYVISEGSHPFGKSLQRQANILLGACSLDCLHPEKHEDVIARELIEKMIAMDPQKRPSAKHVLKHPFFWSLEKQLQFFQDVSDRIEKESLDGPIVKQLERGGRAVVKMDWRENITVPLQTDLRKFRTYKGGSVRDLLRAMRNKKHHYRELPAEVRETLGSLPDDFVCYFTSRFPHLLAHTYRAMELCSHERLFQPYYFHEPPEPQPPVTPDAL
Sequence of Phosphatidylinositol 4,5-bisphosphate 3-kinase catalytic subunit delta isoform (Homo sapiens) (O00329 whole entry, the tested form may be a part, canonical isoform): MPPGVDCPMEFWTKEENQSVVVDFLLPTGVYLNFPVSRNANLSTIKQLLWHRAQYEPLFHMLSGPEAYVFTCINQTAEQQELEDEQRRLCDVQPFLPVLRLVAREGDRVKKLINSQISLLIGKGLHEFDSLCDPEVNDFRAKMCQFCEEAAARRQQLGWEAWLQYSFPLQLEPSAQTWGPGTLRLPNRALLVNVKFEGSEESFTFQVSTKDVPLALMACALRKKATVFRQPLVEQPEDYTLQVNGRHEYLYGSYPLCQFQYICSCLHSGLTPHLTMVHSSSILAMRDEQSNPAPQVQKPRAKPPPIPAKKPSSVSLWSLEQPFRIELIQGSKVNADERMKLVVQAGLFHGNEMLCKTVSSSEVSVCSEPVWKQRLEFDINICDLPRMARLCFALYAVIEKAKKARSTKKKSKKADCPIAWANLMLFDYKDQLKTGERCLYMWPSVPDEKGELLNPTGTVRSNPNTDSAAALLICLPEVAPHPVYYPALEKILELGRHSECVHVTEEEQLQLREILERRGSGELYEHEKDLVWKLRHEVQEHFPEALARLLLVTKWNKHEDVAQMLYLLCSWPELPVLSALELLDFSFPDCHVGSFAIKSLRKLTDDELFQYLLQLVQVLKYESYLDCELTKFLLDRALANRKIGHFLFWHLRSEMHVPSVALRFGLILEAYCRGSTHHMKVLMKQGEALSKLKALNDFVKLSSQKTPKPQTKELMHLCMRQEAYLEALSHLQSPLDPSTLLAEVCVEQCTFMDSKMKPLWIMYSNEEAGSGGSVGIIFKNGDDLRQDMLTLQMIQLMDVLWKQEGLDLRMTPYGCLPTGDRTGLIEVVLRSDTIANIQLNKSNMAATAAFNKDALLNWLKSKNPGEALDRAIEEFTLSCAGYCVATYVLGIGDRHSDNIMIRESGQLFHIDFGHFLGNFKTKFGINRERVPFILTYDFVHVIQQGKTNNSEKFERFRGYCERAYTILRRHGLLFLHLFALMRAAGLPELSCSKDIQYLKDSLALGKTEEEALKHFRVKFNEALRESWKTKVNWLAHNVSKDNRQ
Sequence of Mitogen-activated protein kinase kinase kinase 4 (Homo sapiens) (Q9Y6R4 whole entry, the tested form may be a part): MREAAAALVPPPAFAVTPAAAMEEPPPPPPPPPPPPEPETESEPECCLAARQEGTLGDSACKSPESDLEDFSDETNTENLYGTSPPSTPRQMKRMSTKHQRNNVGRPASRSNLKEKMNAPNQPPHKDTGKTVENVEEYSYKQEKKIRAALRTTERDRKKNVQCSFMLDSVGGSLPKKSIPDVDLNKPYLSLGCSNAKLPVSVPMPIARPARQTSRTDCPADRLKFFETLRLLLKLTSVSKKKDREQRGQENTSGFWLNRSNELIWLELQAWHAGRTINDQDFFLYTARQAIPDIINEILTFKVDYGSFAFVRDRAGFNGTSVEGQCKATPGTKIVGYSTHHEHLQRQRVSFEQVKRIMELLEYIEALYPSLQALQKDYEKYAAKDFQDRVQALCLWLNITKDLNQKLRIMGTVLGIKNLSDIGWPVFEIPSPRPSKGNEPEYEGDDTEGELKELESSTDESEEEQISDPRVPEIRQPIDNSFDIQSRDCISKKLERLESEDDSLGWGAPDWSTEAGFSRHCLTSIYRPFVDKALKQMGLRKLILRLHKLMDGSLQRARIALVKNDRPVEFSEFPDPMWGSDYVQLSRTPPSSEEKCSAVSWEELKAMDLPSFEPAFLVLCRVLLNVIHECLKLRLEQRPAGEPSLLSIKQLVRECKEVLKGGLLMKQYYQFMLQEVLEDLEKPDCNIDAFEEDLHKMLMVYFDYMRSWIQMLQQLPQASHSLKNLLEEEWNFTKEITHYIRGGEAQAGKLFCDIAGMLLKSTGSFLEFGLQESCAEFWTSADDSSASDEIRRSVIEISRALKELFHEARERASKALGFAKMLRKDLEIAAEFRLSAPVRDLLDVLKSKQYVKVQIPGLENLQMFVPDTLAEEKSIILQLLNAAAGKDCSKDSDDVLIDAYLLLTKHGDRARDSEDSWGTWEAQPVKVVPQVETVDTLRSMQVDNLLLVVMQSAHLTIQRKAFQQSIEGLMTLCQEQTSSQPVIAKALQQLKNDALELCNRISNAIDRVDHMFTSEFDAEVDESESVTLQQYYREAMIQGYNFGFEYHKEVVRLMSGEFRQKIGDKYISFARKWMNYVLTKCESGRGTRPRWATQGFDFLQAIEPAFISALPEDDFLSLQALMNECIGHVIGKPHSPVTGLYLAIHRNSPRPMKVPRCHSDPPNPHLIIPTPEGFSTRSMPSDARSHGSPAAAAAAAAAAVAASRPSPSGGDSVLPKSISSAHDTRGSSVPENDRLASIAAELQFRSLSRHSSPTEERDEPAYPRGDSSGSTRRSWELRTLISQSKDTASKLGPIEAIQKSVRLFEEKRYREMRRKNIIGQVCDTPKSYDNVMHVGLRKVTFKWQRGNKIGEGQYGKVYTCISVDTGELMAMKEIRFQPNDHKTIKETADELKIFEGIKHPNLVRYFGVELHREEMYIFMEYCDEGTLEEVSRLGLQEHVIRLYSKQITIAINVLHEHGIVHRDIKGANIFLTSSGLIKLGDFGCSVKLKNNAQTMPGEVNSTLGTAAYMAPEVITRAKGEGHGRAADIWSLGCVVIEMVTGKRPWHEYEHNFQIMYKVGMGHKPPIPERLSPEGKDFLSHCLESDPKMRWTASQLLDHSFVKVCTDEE
Sequence of Serine/threonine-protein kinase 16 (Homo sapiens) (O75716 whole entry, the tested form may be a part): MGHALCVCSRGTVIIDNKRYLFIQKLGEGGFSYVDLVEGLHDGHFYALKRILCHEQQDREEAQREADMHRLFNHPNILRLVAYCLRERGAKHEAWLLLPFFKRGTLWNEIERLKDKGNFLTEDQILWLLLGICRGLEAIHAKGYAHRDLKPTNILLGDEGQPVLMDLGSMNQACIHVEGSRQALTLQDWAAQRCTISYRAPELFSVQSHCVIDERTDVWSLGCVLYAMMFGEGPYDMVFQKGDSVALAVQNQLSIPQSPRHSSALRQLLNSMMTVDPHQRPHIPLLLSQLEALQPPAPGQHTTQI
Sequence of Atypical kinase COQ8A, mitochondrial (Homo sapiens) (Q8NI60 163-647 limits assumed): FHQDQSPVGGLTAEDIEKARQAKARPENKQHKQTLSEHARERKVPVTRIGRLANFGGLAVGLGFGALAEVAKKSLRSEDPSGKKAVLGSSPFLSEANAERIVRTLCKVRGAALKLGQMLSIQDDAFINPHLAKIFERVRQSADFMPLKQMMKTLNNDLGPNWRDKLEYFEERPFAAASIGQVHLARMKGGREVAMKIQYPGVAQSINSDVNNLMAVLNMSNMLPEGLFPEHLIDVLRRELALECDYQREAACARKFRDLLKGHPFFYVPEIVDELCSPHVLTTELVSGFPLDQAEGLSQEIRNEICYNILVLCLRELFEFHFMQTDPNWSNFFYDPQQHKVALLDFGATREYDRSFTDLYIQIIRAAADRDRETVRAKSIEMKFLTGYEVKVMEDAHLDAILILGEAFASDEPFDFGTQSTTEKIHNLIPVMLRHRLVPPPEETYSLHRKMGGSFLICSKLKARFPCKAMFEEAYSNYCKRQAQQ

With C=CC(=O)Nc1cc(Nc2ncc(Cl)c(Nc3ccccc3S(=O)(=O)C(C)C)n2)c(OC)cc1N(C)CCN(C)C the half-life [1] was 75 min, the Vd [2] was 2.66 L/kg and the concentration at 2 h [3] was 2360 nM. For the same compound, the Activity [4] was 2.1%, the Activity [5] was 100% and the Activity [6] was 23%. For the same compound, the Activity [7] was 86%, the Activity [8] was 55% and the Activity [9] was 71%. It also gave an Activity [10] of 61%, an Activity [11] of 39% and an Activity [12] of 0%. For the same compound, the Activity [13] was 36%, the Activity [14] was 100% and the Activity [15] was 100%. For the same compound, the Activity [16] was 0.55%, the Activity [17] was 0.95% and the Activity [18] was 67%. For the same compound, the Activity [19] was 70%, the Activity [20] was 23% and the Activity [21] was 83%. For the same compound, the Activity [22] was 75%, the Activity [23] was 64% and the Activity [24] was 0.65%. For the same compound, the Activity [25] was 17%.
